Activity calls are given as the source filed them. The calls are words filed in the database; no cut-off is given here.
Columns and labels:
[1] = system: HepG2; assay: Antiproliferative activity against human HepG2 cells assessed as reduction in cell growth at 2 uM incubated for 72 hrs by CCK-8 assay relative to control; format: functional
[2] = molecular target: Histone deacetylase 1 (Homo sapiens, UniProt Q13547); assay: Potency index, ratio of IC50 of CS055 to IC50 of compound for inhibition of recombinant human HDAC1 using […] as substrate incubated for 10 mins followed by substrate addition and measured after 30 mins by fluorescence based assay
Histone deacetylase 1, sequence (Q13547 whole entry): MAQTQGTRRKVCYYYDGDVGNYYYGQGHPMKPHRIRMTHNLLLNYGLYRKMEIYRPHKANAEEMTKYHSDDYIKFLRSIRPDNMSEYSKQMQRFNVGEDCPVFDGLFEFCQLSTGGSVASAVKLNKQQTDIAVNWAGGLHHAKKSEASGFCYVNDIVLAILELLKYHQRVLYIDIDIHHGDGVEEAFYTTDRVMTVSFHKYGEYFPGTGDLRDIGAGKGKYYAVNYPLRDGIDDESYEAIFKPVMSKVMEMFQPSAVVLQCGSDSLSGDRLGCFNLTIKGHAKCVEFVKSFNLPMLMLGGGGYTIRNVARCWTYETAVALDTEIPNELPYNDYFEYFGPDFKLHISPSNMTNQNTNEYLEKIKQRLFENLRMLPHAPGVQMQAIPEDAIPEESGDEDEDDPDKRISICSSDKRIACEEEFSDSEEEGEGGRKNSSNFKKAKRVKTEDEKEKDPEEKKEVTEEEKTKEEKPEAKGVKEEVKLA

[3] = system: HepG2; assay: Cytotoxicity against human HepG2 cells assessed as effect on cell morphology at 0.5 to 8 micromol incubated for 48 hrs by microscopic analysis; format: functional, cell-based; details: dose 0.5-8 µmol
How it was run: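 Five cancer cell lines treated with compound or DMSO (0.1 %) for 48 h. Morphology inspected by light microscopy at 10× objective.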

[4] = system: HeLa; assay: Induction of cell cycle arrest in human HeLa cells assessed as G2/M phase at 0.5 uM incubated for 24 hrs by PI staining based flow cytometry (reference value: 7.89 %); format: functional
How it was run: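 Treatment at 2, 1 and 0.5 μM for 24 h, alongside CS055 and roscovitine, against a DMSO (0.1 %) blank. Cells then stained with propidium iodide and analyzed by flow cytometry.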

[5] = system: A-375; assay: Induction of apoptosis in human A-375 cells assessed as early apoptotic cells at 1 uM incubated for 48 hrs by annexin V-FITC and PI staining based flow cytometry (reference value: 1.34 %); format: functional
[6] = system: HCT-116; assay: Induction of apoptosis in human HCT-116 cells assessed as viable cells at 2 uM incubated for 48 hrs by annexin V-FITC and PI staining based flow cytometry (reference value: 93.9 %); format: functional; details: read-out: Activity
[7] = system: HCT-116; assay: Induction of apoptosis in human HCT-116 cells assessed as early apoptotic cells at 1 uM incubated for 48 hrs by annexin V-FITC and PI staining based flow cytometry (reference value: 4.14 %); format: functional
[8] = system: HCT-116; assay: Induction of apoptosis in human HCT-116 cells assessed as viable cells at 0.5 uM incubated for 48 hrs by annexin V-FITC and PI staining based flow cytometry (reference value: 93.9 %); format: functional; details: read-out: Activity
[9] = system: NCI-H460; assay: Induction of apoptosis in human NCI-H460 cells assessed as early apoptotic cells at 2 uM incubated for 48 hrs by annexin V-FITC and PI staining based flow cytometry (reference value: 2.88 %); format: functional
[10] = system: NCI-H460; assay: Induction of apoptosis in human NCI-H460 cells assessed as early apoptotic cells at 1 uM incubated for 48 hrs by annexin V-FITC and PI staining based flow cytometry (reference value: 2.88 %); format: functional
[11] = system: NCI-H460; assay: Induction of apoptosis in human NCI-H460 cells assessed as late apoptotic cells at 0.5 uM incubated for 48 hrs by annexin V-FITC and PI staining based flow cytometry (reference value: 6.11 %); format: functional
[12] = system: HeLa; assay: Induction of apoptosis in human HeLa cells assessed as viable cells at 1 uM incubated for 48 hrs by annexin V-FITC and PI staining based flow cytometry (reference value: 98.5 %); format: functional; details: read-out: Activity
[13] = system: A-375; assay: Induction of apoptosis in human A-375 cells assessed as necrotic cells incubated for 48 hrs by annexin V-FITC and PI staining based flow cytometry; format: functional, cell-based; details: dose 0.5-2 µM
[14] = system: A-375; assay: Inhibition of HDAC in human A-375 cells assessed as increase the acetylation of histone H3 at 1 uM incubated for 12 hrs by DAPI and immunofluorescence staining based confocal microscopic analysis; format: cell-based
[15] = system: HCT-116; assay: Antitumor activity against human HCT-116 cells xenografted in Balb/c mouse assessed as tumor growth inhibition at 100 mg/kg, ip administered for 21 days and measured on day 21 relative to control; format: functional; details: HCT-116, ip, 504 h, time 21 day, read-out: GI
How it was run: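 HCT116 xenografts in BALB/c nude mice. Dosing started when tumours reached 100–300 mm³: intraperitoneal injection once daily for 21 days at 25, 50 or 100 mg/kg, versus blank. Body weight monitored. Tumour growth inhibition computed against blank.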

[16] = Cmax in ICR mouse at 20 mg/kg, ip measured upto 24 hrs by LC-MS/MS analysis; details: in vivo

Ratio IC50 [2]: 3
Cmax [16]: 1360 ng/mL
SMILES: Cc1ccc(Nc2nc(Cl)nc3c2ncn3Cc2ccc(C(=O)Nc3ccccc3N)cc2)cc1
inhibition at 2 µM [1]: 76.2%
Activity [3]: Active
Activity [4]: 51.85%
Activity [5]: 8%
viability at 2 µM [6]: 9.72%
Activity [7]: 72.1%
viability at 0.5 µM [8]: 21.3%
Activity [9]: 12%
Activity [10]: 18.6%
Activity [11]: 4.31%
viability at 1 µM [12]: 85.2%
Activity [13]: Dose-dependent effect
inhibition [14]: Active
inhibition in vivo at 100 mg/kg [15]: 44%

— ChEMBL document CHEMBL4765302, “Design, synthesis and biological evaluation of novel histone deacetylase1/2 (HDAC1/2) and cyclin-dependent Kinase2 (CDK2) dual inhibitors against malignant cancer” (Eur J Med Chem, 2020)
